Assay: Adverse events regardless of attribution
Type: in vivo, human
Method in brief: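 Children with recurrent/refractory CNS tumours took oral drug once daily, continuously, in 28-day cycles. Dosing was stratified by EIACD use, with start/escalation levels 20–40 mg/m² (no EIACD) or 15–32 mg/m² (EIACD). Monitoring included weekly exam, serum chemistries, CBC and urine protein for 8 weeks, and TSH before each cycle. Events other than hypertension were graded by CTCAE v3, later v4.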

COc1cc2c(Oc3ccc4[nH]c(C)cc4c3F)ncnc2cc1OCCCN1CCCC1 [cediranib, Cediranib]
Abdominal pain, events (patients) (grade 1 AE): 5(5) | Acidosis, events (patients) (grade 1 AE): 7(5) | Alanine aminotransferase increased, events (patients) (grade 1 AE): 44(25) | Alkaline phosphatase increased, events (patients) (grade 1 AE): 4(3) | Anal mucositis, events (patients) (grade 1 AE): 1(1) | Anal pain, events (patients) (grade 1 AE): 1(1) | Anemia, events (patients) (grade 1 AE): 4(4) | Anorexia, events (patients) (grade 1 AE): 9(9) | Aspartate aminotransferase increased, events (patients) (grade 1 AE): 38(20) | Back pain, events (patients) (grade 1 AE): 4(3) | Blood bilirubin increased, events (patients) (grade 1 AE): 17(10) | Bone pain, events (patients) (grade 1 AE): 1(1) | Cardiac troponin I increased, events (patients) (grade 1 AE): 1(1) | Chest wall pain, events (patients) (grade 1 AE): 1(1) | Cholesterol high, events (patients) (grade 1 AE): 1(1) | Chronic kidney disease, events (patients) (grade 1 AE): 1(1) | Constipation, events (patients) (grade 1 AE): 7(4) | Cough, events (patients) (grade 1 AE): 4(4) | Creatinine increased, events (patients) (grade 1 AE): 3(2) | Dehydration, events (patients) (grade 1 AE): 2(2) | Depression, events (patients) (grade 1 AE): 3(3) | Diarrhea, events (patients) (grade 1 AE): 44(30) | Dizziness, events (patients) (grade 1 AE): 3(3) | Dry mouth, events (patients) (grade 1 AE): 1(1) | Dry skin, events (patients) (grade 1 AE): 1(1) | Dyspepsia, events (patients) (grade 1 AE): 3(3) | Edema face, events (patients) (grade 1 AE): 1(1) | Edema limbs, events (patients) (grade 1 AE): 2(2) | Endocrine disorders - Other, specify, events (patients) (grade 1 AE): 1(1) | Epistaxis, events (patients) (grade 1 AE): 6(5) | Eye disorders - Other, specify, events (patients) (grade 1 AE): 1(1) | Fatigue, events (patients) (grade 1 AE): 11(10) | Fecal incontinence, events (patients) (grade 1 AE): 2(2) | Fever, events (patients) (grade 1 AE): 2(2) | GGT increased, events (patients) (grade 1 AE): 1(1) | Gastritis, events (patients) (grade 1 AE): 2(2) | Gastrointestinal disorders - Other, specify, events (patients) (grade 1 AE): 1(1) | Headache, events (patients) (grade 1 AE): 21(12) | Hematuria, events (patients) (grade 1 AE): 5(3) | Hemoglobin increased, events (patients) (grade 1 AE): 11(6) | Hoarseness, events (patients) (grade 1 AE): 1(1) | Hypercalcemia, events (patients) (grade 1 AE): 6(3) | Hyperglycemia, events (patients) (grade 1 AE): 19(14) | Hyperkalemia, events (patients) (grade 1 AE): 3(3) | Hypermagnesemia, events (patients) (grade 1 AE): 14(9) | Hypernatremia, events (patients) (grade 1 AE): 8(5) | Hypertension, events (patients) (grade 1 AE): 21(14) | Hyperthyroidism, events (patients) (grade 1 AE): 2(2) | Hypoalbuminemia, events (patients) (grade 1 AE): 25(16) | Hypocalcemia, events (patients) (grade 1 AE): 23(14) | Hypoglycemia, events (patients) (grade 1 AE): 5(5) | Hypokalemia, events (patients) (grade 1 AE): 20(16) | Hypomagnesemia, events (patients) (grade 1 AE): 8(6) | Hyponatremia, events (patients) (grade 1 AE): 23(12) | Hypophosphatemia, events (patients) (grade 1 AE): 15(12) | Hypothyroidism, events (patients) (grade 1 AE): 10(10) | INR increased, events (patients) (grade 1 AE): 1(1) | Investigations - Other, specify, events (patients) (grade 1 AE): 2(2) | Joint effusion, events (patients) (grade 1 AE): 1(1) | Leukoencephalopathy, events (patients) (grade 1 AE): 1(1) | Lymphocyte count decreased, events (patients) (grade 1 AE): 13(10) | Malaise, events (patients) (grade 1 AE): 3(1) | Mucositis oral, events (patients) (grade 1 AE): 1(1) | Myalgia, events (patients) (grade 1 AE): 1(1) | Nausea, events (patients) (grade 1 AE): 18(13) | Nervous system disorders - Other, specify, events (patients) (grade 1 AE): 2(2) | Neutrophil count decreased, events (patients) (grade 1 AE): 13(8) | Non-cardiac chest pain, events (patients) (grade 1 AE): 2(2) | Oral pain, events (patients) (grade 1 AE): 2(2) | Pain in extremity, events (patients) (grade 1 AE): 6(5) | Pain, events (patients) (grade 1 AE): 3(3) | Palmar-plantar erythrodysesthesia syndrome, events (patients) (grade 1 AE): 4(4) | Platelet count decreased, events (patients) (grade 1 AE): 23(17) | Proteinuria, events (patients) (grade 1 AE): 22(14) | Rash acneiform, events (patients) (grade 1 AE): 2(2) | Rash maculo-papular, events (patients) (grade 1 AE): 6(5) | Rectal pain, events (patients) (grade 1 AE): 1(1) | Renal and urinary disorders - Other, specify, events (patients) (grade 1 AE): 1(1) | Respiratory, thoracic and mediastinal disorders - Other, specify, events (patients) (grade 1 AE): 1(1) | Serum amylase increased, events (patients) (grade 1 AE): 1(1) | Skin and subcutaneous tissue disorders - Other, specify, events (patients) (grade 1 AE): 1(1) | Stomach pain, events (patients) (grade 1 AE): 3(3) | Urinary frequency, events (patients) (grade 1 AE): 2(2) | Urinary retention, events (patients) (grade 1 AE): 2(2) | Vascular disorders - Other, specify, events (patients) (grade 1 AE): 2(2) | Voice alteration, events (patients) (grade 1 AE): 2(2) | Vomiting, events (patients) (grade 1 AE): 33(19) | Weight loss, events (patients) (grade 1 AE): 2(2) | White blood cell decreased, events (patients) (grade 1 AE): 17(14) | Abdominal pain, events (patients) (grade 2 AE): 5(5) | Alanine aminotransferase increased, events (patients) (grade 2 AE): 18(10) | Anemia, events (patients) (grade 2 AE): 1(1) | Anorexia, events (patients) (grade 2 AE): 6(6) | Arthralgia, events (patients) (grade 2 AE): 1(1) | Aspartate aminotransferase increased, events (patients) (grade 2 AE): 4(4) | Back pain, events (patients) (grade 2 AE): 1(1) | Blood bilirubin increased, events (patients) (grade 2 AE): 1(1) | Bone pain, events (patients) (grade 2 AE): 2(2) | Confusion, events (patients) (grade 2 AE): 1(1) | Constipation, events (patients) (grade 2 AE): 2(2) | Cough, events (patients) (grade 2 AE): 1(1) | Creatinine increased, events (patients) (grade 2 AE): 2(2) | Dehydration, events (patients) (grade 2 AE): 2(2) | Diarrhea, events (patients) (grade 2 AE): 16(11) | Dizziness, events (patients) (grade 2 AE): 2(1) | Dyspepsia, events (patients) (grade 2 AE): 1(1) | Dysphasia, events (patients) (grade 2 AE): 1(1) | Endocrine disorders - Other, specify, events (patients) (grade 2 AE): 1(1) | Fatigue, events (patients) (grade 2 AE): 10(10) | Fever, events (patients) (grade 2 AE): 1(1) | Flushing, events (patients) (grade 2 AE): 3(1) | Gastrointestinal disorders - Other, specify, events (patients) (grade 2 AE): 1(1) | Headache, events (patients) (grade 2 AE): 10(7) | Hemoglobin increased, events (patients) (grade 2 AE): 1(1) | Hydrocephalus, events (patients) (grade 2 AE): 2(2) | Hyperglycemia, events (patients) (grade 2 AE): 3(3) | Hypernatremia, events (patients) (grade 2 AE): 4(1) | Hypertension, events (patients) (grade 2 AE): 28(28) | Hypoalbuminemia, events (patients) (grade 2 AE): 9(7) | Hypocalcemia, events (patients) (grade 2 AE): 3(3) | Hypoglycemia, events (patients) (grade 2 AE): 1(1) | Hypomagnesemia, events (patients) (grade 2 AE): 1(1) | Hypophosphatemia, events (patients) (grade 2 AE): 6(4) | Hypothyroidism, events (patients) (grade 2 AE): 10(10) | Hypoxia, events (patients) (grade 2 AE): 1(1) | Intracranial hemorrhage, events (patients) (grade 2 AE): 4(4) | Lipase increased, events (patients) (grade 2 AE): 1(1) | Lymphocyte count decreased, events (patients) (grade 2 AE): 12(8) | Mucositis oral, events (patients) (grade 2 AE): 2(2) | Myalgia, events (patients) (grade 2 AE): 2(2) | Nausea, events (patients) (grade 2 AE): 4(4) | Nervous system disorders - Other, specify, events (patients) (grade 2 AE): 1(1) | Neutrophil count decreased, events (patients) (grade 2 AE): 8(5) | Non-cardiac chest pain, events (patients) (grade 2 AE): 1(1) | Pain in extremity, events (patients) (grade 2 AE): 3(3) | Pain, events (patients) (grade 2 AE): 1(1) | Palmar-plantar erythrodysesthesia syndrome, events (patients) (grade 2 AE): 10(7) | Pericardial effusion, events (patients) (grade 2 AE): 1(1) | Peripheral motor neuropathy, events (patients) (grade 2 AE): 2(2) | Platelet count decreased, events (patients) (grade 2 AE): 3(3) | Pleural effusion, events (patients) (grade 2 AE): 1(1) | Proteinuria, events (patients) (grade 2 AE): 15(14) | Respiratory, thoracic and mediastinal disorders - Other, specify, events (patients) (grade 2 AE): 1(1) | Reversible posterior leukoencephalopathy syndrome, events (patients) (grade 2 AE): 1(1) | Seizure, events (patients) (grade 2 AE): 3(3) | Skin and subcutaneous tissue disorders - Other, specify, events (patients) (grade 2 AE): 1(1) | Skin ulceration, events (patients) (grade 2 AE): 2(2) | Urinary retention, events (patients) (grade 2 AE): 1(1) | Vomiting, events (patients) (grade 2 AE): 6(6) | Weight loss, events (patients) (grade 2 AE): 2(2) | White blood cell decreased, events (patients) (grade 2 AE): 5(3) | Abdominal pain, events (patients) (grade 3 AE): 1(1) | Alanine aminotransferase increased, events (patients) (grade 3 AE): 7(6)

— PMC4561207 (Child's nervous system : ChNS : official journal of the …, 2015)
